Source: ChEMBL document CHEMBL1125768, “Peptide derivatives specific for a Plasmodium falciparum proteinase inhibit the human erythrocyte invasion by merozoites” (J Med Chem, 1991)
Square brackets hold non-standard residues; d marks the D form. Peptide text beside a SMILES is read from it. * marks the point of attachment. NH(9-Et-carbazol-3-yl) = CCn1c2ccccc2c2cc(N*)ccc21; X1 = O=C(C(O)C(O)C(O)C(O)CO)*; Boc = CC(C)(C)OC(=O)*; Sar = CNCC(=O)O

What was measured:
[1] = tested on: Plasmodium falciparum; test: Substrate affinity for Plasmodium falciparum 68 neutral proteinase.; assay type: functional
How it was run: (§1)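 Pf 68 proteinase purified from FcR-3 schizonts, incubated with peptidyl-AEC substrates (0.5-2.0 mM) in 50 mM Tris-HCl pH 7.4, 30 min at 37 °C. Free AEC extracted into ethyl acetate, fluorescence read at ex 370/em 430 nm. A 10 μg/mL trypsin total-release digest served as reference. Km and rates from Lineweaver-Burk plots; Vrel is the rate relative to S-1.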

[2] = tested on: Plasmodium falciparum; test: Relative rate of hydrolysis by Plasmodium falciparum 68 neutral proteinase; assay type: functional; how it was run: as §1
[3] = tested on: Plasmodium falciparum; test: Inhibitory activity against Plasmodium falciparum 68 neutral proteinase; assay type: functional; conditions: read-out: I50
How it was run: (§2)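 Purified Pf 68 proteinase (FcR-3 schizonts; chromatofocusing then gel filtration; 20 μL extract). Inhibitors at 0.005-1 mM preincubated with 0.19 mM GlcA-Val-Leu-Gly-Lys-AEC in 50 mM Tris-HCl pH 7.4, then 30 min at 37 °C. Released AEC extracted into ethyl acetate, fluorescence read at ex 370/em 430 nm. Enzyme-free control for each inhibitor. I50 read from the activity-versus-concentration plot.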

[4] = tested on: Plasmodium falciparum; test: In vitro inhibition of Plasmodium falciparum 68 neutral proteinase activity by reinvasion of red blood cells; assay type: functional, organism-based
How it was run: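 Synchronized schizonts (44-48 h) from a 4-h synchronized culture, collected by Plasmagel, added to washed healthy erythrocytes at 5% hematocrit to 4-5% parasitemia, with peptide in complete medium with 5% serum. Incubated 4-6 h in a candle jar. New rings counted on Giemsa smears (5000 RBC). Inhibition = 100 − (R/R0 × 100). IC50 from 6-h runs, 5% initial segmenters, triplicate.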

[5] = tested on: Plasmodium falciparum; test: Inhibitory activity against Plasmodium falciparum 68 neutral proteinase.; assay type: functional; how it was run: as §2
[6] = tested on: Plasmodium falciparum; test: Reaction velocity for Plasmodium falciparum 68 neutral proteinase.; assay type: functional; how it was run: as §1

Question: Which results are given for `CCn1c2ccccc2c2cc(NC(=O)[C@H](CCCCN)NC(=O)CNC[C@H](CC(C)C)NC(=O)[C@H](N)C(C)C)ccc21`?
Answer: Km [1]: > 10000 µM; Vrel [2]: <3

Question: With `CC(C)C[C@H](NC(=O)[C@@H](NC(=O)[C@H](O)[C@@H](O)[C@H](O)[C@H](O)CO)C(C)C)C(=O)NCC(=O)N[C@@H](CCCCN)C(=O)O` as the compound, how does the IC50 [3] read?
Answer: > 2000 µM

Question: And the IC50 [4]?
Answer: > 10000 µM

Question: What about the Ki [5] of the same compound?
Answer: > 2500 µM

Question: What does the source list for `CCNC(=O)[C@H](CCCCN)NC(=O)CNC(=O)[C@H](CC(C)C)NC(=O)[C@@H](NC(=O)[C@H](O)[C@@H](O)[C@H](O)[C@H](O)CO)C(C)C`?
Answer: IC50 [3]: 470 µM; IC50 [4]: 900 µM; Ki [5]: 480 µM

Question: With `CC(C)C[C@H](NC(=O)[C@@H](NC(=O)[C@H](O)[C@@H](O)[C@H](O)[C@H](O)CO)C(C)C)C(=O)NCC(=O)N[C@@H](CCCCN)C(=O)N(C)CC(=O)O` as the compound, how does the IC50 [3] read?
Answer: 320 µM

Question: And the Ki [5]?
Answer: 250 µM

Question: How did the Km [1] turn out when `CCn1c2ccccc2c2cc(NC(=O)[C@H](CCCN=C(N)N)NC(=O)CNC(=O)[C@H](CO)NC(=O)C(O)C(O)C(O)C(O)CO)ccc21` (some centres not stated) was run?
Answer: > 10000 µM

Question: What about the Vrel [2] of the same compound?
Answer: <3

Question: What does the source list for `CCn1c2ccccc2c2cc(NC(=O)[C@H](CCCCN)NC(=O)CNC[C@@H](NC(=O)C(O)C(O)C(O)C(O)CO)C(C)O)ccc21` (some centres not stated)?
Answer: Km [1]: 5600 µM; Vrel [2]: 23

Question: Which Km [1] does the source give for `CCn1c2ccccc2c2cc(NC(=O)[C@H](CCCCN)NC(=O)CNC(=O)[C@@H](NC(=O)[C@@H](NC(=O)C(O)C(O)C(O)C(O)CO)C(C)C)[C@@H](C)O)ccc21` (some centres not stated) (X1-VTGK-{NH(9-Et-carbazol-3-yl)}) here?
Answer: 1250 µM

Question: And the Vrel [2]?
Answer: 26

Question: For `CCn1c2ccccc2c2cc(NC(=O)[C@H](CCCCN)NC(=O)CNC(=O)[C@H](CC(C)C)NC(=O)[C@@H](NC(=O)C(O)C(O)C(O)C(O)CO)[C@@H](C)O)ccc21` (some centres not stated) (X1-TLGK-{NH(9-Et-carbazol-3-yl)}), which Km [1] is on record?
Answer: 770 µM

Question: And the Vrel [2]?
Answer: 74

Question: With `CC[C@H](C)[C@H](NC(=O)C(O)C(O)C(O)C(O)CO)C(=O)N[C@H](CNCC(=O)N[C@@H](CCCN=C(N)N)C(=O)Nc1ccc2c(c1)c1ccccc1n2CC)C(C)C` (some centres not stated) as the compound, how does the Km [1] read?
Answer: 6250 µM

Question: What about the Vrel [2] of the same compound?
Answer: 3

Question: For `CCn1c2ccccc2c2cc(NC(=O)[C@H](CCCCN)NC(=O)CNC(=O)[C@H](CC(C)C)NC(=O)[C@@H](NC(=O)OC(C)(C)C)C(C)C)ccc21` (Boc-VLGK-{NH(9-Et-carbazol-3-yl)}), which Km [1] is on record?
Answer: 1140 µM

Question: And the Vrel [2]?
Answer: 11

Question: Which results are given for `CCN(CC)C(=O)[C@H](CCCCN)NC(=O)CNC(=O)[C@H](CC(C)C)NC(=O)[C@@H](NC(=O)[C@H](O)[C@@H](O)[C@H](O)[C@H](O)CO)C(C)C`?
Answer: IC50 [3]: > 2000 µM; IC50 [4]: > 10000 µM; Ki [5]: > 2500 µM

Question: `CC[C@H](C)[C@H](NC(=O)C(O)C(O)C(O)C(O)CO)C(=O)N[C@H](C(=O)NCC(=O)N[C@@H](CCCCN)C(=O)Nc1ccc2c(c1)c1ccccc1n2CC)C(C)C` (some centres not stated) (X1-IVGK-{NH(9-Et-carbazol-3-yl)}) was tested. Which Km [1] did it give?
Answer: 950 µM

Question: What about the Vrel [2] of the same compound?
Answer: 43

Question: For `CCn1c2ccccc2c2cc(NC(=O)[C@H](CCCCN)NC(=O)CNC(=O)[C@H](CC(C)C)NC(=O)[C@H](CO)NC(=O)C(O)C(O)C(O)C(O)CO)ccc21` (some centres not stated) (X1-SLGK-{NH(9-Et-carbazol-3-yl)}), which Km [1] is on record?
Answer: 1140 µM

Question: What about the Vrel [2] of the same compound?
Answer: 17

Question: Which results are given for `CC(C)C[C@H](NC(=O)[C@@H](NC(=O)[C@H](O)[C@@H](O)[C@H](O)[C@H](O)CO)C(C)C)C(=O)NCC(=O)N[C@@H](CCCCN)C(=O)N1CCC[C@H]1C(=O)O`?
Answer: IC50 [3]: > 2000 µM; Ki [5]: > 2500 µM

Question: `CCn1c2ccccc2c2cc(NC(=O)[C@H](CCCN=C(N)N)NC(=O)CNC(=O)[C@H](CC(C)C)NC(=O)[C@@H](NC(=O)C(O)C(O)C(O)C(O)CO)C(C)C)ccc21` (some centres not stated) (X1-VLGR-{NH(9-Et-carbazol-3-yl)}) was tested. Which Km [1] did it give?
Answer: 400 µM

Question: What about the Vrel [2] of the same compound?
Answer: 89

Question: How did the IC50 [3] turn out when `CCNC(=O)[C@H](C)NC(=O)CNC(=O)[C@H](CC(C)C)NC(=O)[C@@H](NC(=O)[C@H](O)[C@@H](O)[C@H](O)[C@H](O)CO)C(C)C` was run?
Answer: > 2000 µM

Question: And the IC50 [4]?
Answer: > 10000 µM

Question: What about the Ki [5] of the same compound?
Answer: > 2500 µM

Question: Which results are given for `CCn1c2ccccc2c2cc(NC(=O)[C@H](CCCCN)NC(=O)CNC(=O)[C@H](CO)NC(=O)C(O)C(O)C(O)C(O)CO)ccc21` (some centres not stated)?
Answer: Km [1]: 730 µM; Vrel [2]: 140

Question: With `CCn1c2ccccc2c2cc(NC(=O)[C@H](CCCCN)NC(=O)[C@H](C)NC(=O)[C@H](C)NC(=O)[C@H](C)NC(=O)C(O)C(O)C(O)C(O)CO)ccc21` (some centres not stated) (X1-AAAK-{NH(9-Et-carbazol-3-yl)}) as the compound, how does the Km [1] read?
Answer: 5000 µM

Question: What about the Vrel [2] of the same compound?
Answer: 29

Question: Which results are given for `CCn1c2ccccc2c2cc(NC(=O)[C@H](CCCCN)NC(=O)CNC(=O)[C@H](COC(=O)c3ccccc3)NC(=O)C(O)C(O)C(O)C(O)CO)ccc21` (some centres not stated)?
Answer: Km [1]: > 10000 µM; Vrel [2]: <3

Question: `CCNC(=O)CNC(=O)[C@H](CCCN=C(N)N)NC(=O)[C@H](Cc1ccccc1)NC(=O)[C@H](CC(=O)O)NC(C)=O` (Ac-DFRG-NHEt) was tested. Which IC50 [4] did it give?
Answer: > 10000 µM

Question: And the Ki [5]?
Answer: > 2500 µM

Question: Which IC50 [3] does the source give for `CCNC(=O)CNC(=O)[C@H](CCCN=C(N)N)NC(=O)[C@@H]1CCCN1C(=O)[C@H](CC(=O)O)NC(=O)OC(C)(C)C` (Boc-DPRG-NHEt) here?
Answer: > 2000 µM

Question: And the Ki [5]?
Answer: > 2500 µM

Question: Which Km [1] does the source give for `CCn1c2ccccc2c2cc(NC(=O)[C@H](CCCCN)NC(=O)CN(C)C(=O)[C@H](CC(C)C)NC(=O)[C@@H](NC(=O)C(O)C(O)C(O)C(O)CO)C(C)C)ccc21` (some centres not stated) (X1-VL[Sar]K-{NH(9-Et-carbazol-3-yl)}) here?
Answer: 1670 µM

Question: What about the Vrel [2] of the same compound?
Answer: 80

Question: With `CC(C)C[C@H](NC(=O)[C@@H](NC(=O)[C@H](O)[C@@H](O)[C@H](O)[C@H](O)CO)C(C)C)C(=O)N(C)CC(=O)N[C@@H](CCCN=C(N)N)C(=O)N(C)CC(=O)O` as the compound, how does the IC50 [3] read?
Answer: 2000 µM

Question: What about the Ki [5] of the same compound?
Answer: 2500 µM

Question: Which IC50 [3] does the source give for `CC(C)C[C@H](NC(=O)[C@@H](NC(=O)[C@H](O)[C@@H](O)[C@H](O)[C@H](O)CO)C(C)C)C(=O)NCC(=O)N[C@@H](CCCN=C(N)N)C(=O)N(C)CC(=O)O` here?
Answer: 1000 µM

Question: And the Ki [5]?
Answer: 1220 µM

Question: Which Km [1] does the source give for `CCn1c2ccccc2c2cc(NC(=O)[C@H](CCCCN)NC(=O)CNC(=O)[C@H](CC(C)C)NC(=O)[C@@H](NC(=O)C(O)C(O)C(O)C(O)CO)C(C)C)ccc21` (some centres not stated) (X1-VLGK-{NH(9-Et-carbazol-3-yl)}) here?
Answer: 380 µM

Question: What about the Vm [6] of the same compound?
Answer: 35 uM ml-1

Question: What about the Vrel [2] of the same compound?
Answer: 100

Question: How did the IC50 [3] turn out when `CC(C)C[C@H](NC(=O)[C@@H](NC(=O)[C@H](O)[C@@H](O)[C@H](O)[C@H](O)CO)C(C)C)C(=O)NCC(=O)N[C@@H](CCCCN)C(=O)NC(CO)CO` was run?
Answer: 1500 µM

Question: And the Ki [5]?
Answer: 1460 µM
